Where two headings read alike, the source gives them in different places.
Experiments:
[1] = test system: RAW 264.7 macrophage cells; assay: Protection from PMA-induced cytotoxicity; format: cell-based
RAW 264.7 cells = assay: Cytotoxicity
[2] = test system: RAW 264.7 macrophage cells; assay: Intracellular ROS by DHE fluorescence in PMA-treated macrophages; format: cell-based; details: PMA 1 μg/mL 3 h; DHE 10 μM 30 min
[3] = Conventional and cryogenic TEM of self-assembled nanostructures; format: physicochemical
[4] = H2S release measured with H2S-sensitive electrochemical probe; format: physicochemical
Static light scattering = format: physicochemical; details: average
[5] = Nile Red assay, critical aggregation concentration; format: physicochemical; details: Nile Red fluorescence; 10 mM phosphate buffer pH 7.4, room temperature
Procedure, shortened: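 Test compound dissolved in 10 mM phosphate buffer pH 7.4 at room temperature, where it self-assembles. Nile Red fluorescence intensity was recorded across a series of test compound concentrations. CAC was calculated from the rise in intensity with concentration, taken as Nile Red solubilisation in the hydrophobic domain.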

[6] = PMA 2 μg/mL 3 h, Cys 800 μM, AdKOKOEE and AdKSKSE 200 μM (+ Cys), GYY4137 and Na2S 400 μM, Figure 4B
[7] = conventional and cryo-TEM, PB 10 mM pH 7.4, 1 mM

With `N[C@@H](CS)C(=O)O` [Cys, cysteine, reference compound] the “protective effect on viability of PMA-treated cells” value (from here on “protective effect on viability”) [1, 6] was “Neither treatment with Cys alone nor treatment with a combination of the non-H2S-releasing control peptide (AdKOKOEE) and Cys showed any protective effect”.

With `C1COCCN1.COc1ccc(P(=S)(S)N2CCOCC2)cc1` (stereo not drawn) [GYY4137, reference compound] the “protective effect on viability” value [1] was “Neither affected cell viability”.

In the case of `[Na+].[Na+].[S-2]` [Na2S, sodium sulfide, reference compound], the “protective effect on viability” value [1] is reported as “Neither affected cell viability”.

For `CCCCCCCCCCCCCC(=O)O[C@@H]1[C@@H](C)[C@@]2(O)[C@@H](C=C(CO)C[C@]3(O)C(=O)C(C)=C[C@@H]23)[C@@H]2C(C)(C)[C@]12OC(C)=O` [PMA, phorbol 12-myristate 13-acetate], the “concentration inducing significant cytotoxicity” value (RAW 264.7 cells; Figure 4A) was no less than 1000 ng/mL, the “cell viability after PMA alone” value (RAW 264.7 cells; PMA 2 μg/mL) was 67% and the “ROS level (DHE red fluorescent signal) after PMA alone, versus untreated cells” value [2] was “much brighter”.

For AdKOKOEE, the “protective effect on viability” value [1, 6] was “Neither treatment with Cys alone nor treatment with a combination of the non-H2S-releasing control peptide (AdKOKOEE) and Cys showed any protective effect”.

In the case of AdKSKSE, the “average length of short nanoworms” value ([3]; conventional TEM, UA stained, PB 10 mM pH 7.4, 100 μM) is reported as 33±2 nm, the “protective effect on viability” value [1, 6] is reported as “some cell protective ability, but it was not as good as AdKSKSEE” and the “H2S release rate relative to AdKsKsEE” value ([4]; Figure S13, both contain two SATO units and release similar amounts) is reported as “somewhat faster”.

With AdKSKSEE the “average external diameter of crescent nanostructures” value [3, 7] was 28±3 nm, the “average width of crescent nanostructures” value [3, 7] was 5±1 nm and the “aggregation number, estimate from nanocrescent volume” value ([3]; nanocrescent volume from TEM dimensions divided by estimated molecular volume) was 560. The “aggregation number (molecules per crescent nanostructure)” value (Static light scattering) was 600, the “cell viability on co-treatment with PMA” value ([1]; PMA 2 μg/mL, AdKSKSEE 200 μM + Cys 800 μM, 3 h, three experiments with five replicates) was 95% and the “H2S release peaking time” value ([4]; PHDC 1 mM + Cys 4 mM in PB at rt, electrochemical probe, average of three runs) was 125 ± 15 min. The “H2S release without Cys” value ([4]; PHDC 1 mM in PB at rt, no Cys, electrochemical probe) was “minimal H2S was detected” and the “critical aggregation concentration (CAC)” value [5] was 27 µM.
